Measured values published in ChEMBL document CHEMBL3774332, “Synthesis, biological evaluation and molecular modeling of pseudo-peptides based statine as inhibitors for human tissue kallikrein 5” (Eur J Med Chem, 2016).
Active and inactive are the calls of the source. No cut-off for these calls is given here.

Key:
[1] = target: Kallikrein-5 (Homo sapiens) (UniProt Q9Y337); test: Inhibition of human KLK5 using Abz-KLRSSKQ-EDDnp as substrate at >1 uM preincubated for 5 mins followed by substrate addition by spectrofluorimetric analysis
[2] = target: Kallikrein-6 (Homo sapiens) (UniProt Q92876); test: Inhibition of human KLK6 using Abz-KLRSSKQ-EDDnp as substrate at >1 uM preincubated for 5 mins followed by substrate addition by spectrofluorimetric analysis
[3] = Solubility in aqueous buffer solution at >1 uM; format: physicochemical
How it was run: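 Solubility was tested in the aqueous assay buffer (50 mM Tris–HCl, pH 7.5) before enzymatic assays, at concentrations above 1.0 µM.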

[4] = target: Kallikrein-7 (Homo sapiens) (UniProt P49862); test: Inhibition of human KLK7 using Abz-KLYSSKQ-EDDnp as substrate at >1 uM preincubated for 5 mins followed by substrate addition by spectrofluorimetric analysis
[5] = target: Kallikrein-1 (Homo sapiens) (UniProt P06870); test: Inhibition of human KLK1 using Abz-KLRSSKQ-EDDnp as substrate at >1 uM preincubated for 5 mins followed by substrate addition by spectrofluorimetric analysis
[6] = target: Kallikrein-6 (Homo sapiens) (UniProt Q92876); test: Inhibition of human KLK6 using Abz-KLRSSKQ-EDDnp as substrate at 10 to 100 uM preincubated for 5 mins followed by substrate addition by spectrofluorimetric analysis
How it was run: (§1)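 Residual-activity screen in 50 mM Tris–HCl, pH 7.5. Compound stocks in DMSO:H2O 1:1 were diluted to 10 µM final, and in some runs raised to 100 µM. Inhibitor was incubated with enzyme for 5 min at 37°C. Substrate was then added: Abz-KLRSSKQ-EDDnp for KLK1, KLK5 and KLK6, or Abz-KLYSSKQ-EDDnp for KLK7. Fluorescence was read at ex 320 nm, em 420 nm and compared with an inhibitor-free control.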

[7] = target: Kallikrein-1 (Homo sapiens) (UniProt P06870); test: Inhibition of human KLK1 using Abz-KLRSSKQ-EDDnp as substrate at 10 to 100 uM preincubated for 5 mins followed by substrate addition by spectrofluorimetric analysis; how it was run: as §1
[8] = target: Kallikrein-5 (Homo sapiens) (UniProt Q9Y337); test: Inhibition of human KLK5 using Abz-KLRSSKQ-EDDnp as substrate at 10 to 100 uM preincubated for 5 mins followed by substrate addition by spectrofluorimetric analysis; how it was run: as §1
[9] = target: Kallikrein-7 (Homo sapiens) (UniProt P49862); test: Inhibition of human KLK7 using Abz-KLYSSKQ-EDDnp as substrate at 10 to 100 uM preincubated for 5 mins followed by substrate addition by spectrofluorimetric analysis; how it was run: as §1
[10] = target: Kallikrein-6 (Homo sapiens) (UniProt Q92876); test: Inhibition of human KLK6 using Abz-KLRSSKQ-EDDnp as substrate at 10 uM preincubated for 5 mins followed by substrate addition by spectrofluorimetric analysis; how it was run: as §1
[11] = target: T1, Kallikrein-5 (Homo sapiens, UniProt Q9Y337); test: Competitive inhibition of human KLK5 using Abz-KLRSSKQ-EDDnp as substrate preincubated for 5 mins followed by substrate addition by Lineweaver-Burk plot analysis
T1 sequence (Q9Y337 whole entry): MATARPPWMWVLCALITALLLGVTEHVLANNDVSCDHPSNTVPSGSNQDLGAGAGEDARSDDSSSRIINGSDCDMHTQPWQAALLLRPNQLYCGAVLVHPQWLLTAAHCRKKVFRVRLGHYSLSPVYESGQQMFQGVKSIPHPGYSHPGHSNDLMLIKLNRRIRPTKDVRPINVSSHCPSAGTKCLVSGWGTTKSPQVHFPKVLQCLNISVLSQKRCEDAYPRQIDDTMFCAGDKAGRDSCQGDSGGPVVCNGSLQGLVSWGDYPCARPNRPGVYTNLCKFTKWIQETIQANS
How it was run: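 Human KLK5 (0.02 µg) was preincubated with inhibitor for 5 min at 37°C in 50 mM Tris–HCl, pH 7.5. Reaction was started with FRET substrate Abz-KLRSSKQ-EDDnp and read by fluorescence (ex 320 nm, em 420 nm). Initial rates were measured without inhibitor and at four inhibitor concentrations. Ki was taken as the x-intercept of 1/V0 versus inhibitor concentration at constant substrate. Mode was assigned from Lineweaver–Burk plots.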

[12] = target: Kallikrein-5 (Homo sapiens) (UniProt Q9Y337); test: Inhibition of human KLK5 using Abz-KLRSSKQ-EDDnp as substrate at 10 uM preincubated for 5 mins followed by substrate addition by spectrofluorimetric analysis; how it was run: as §1
[13] = target: Kallikrein-7 (Homo sapiens) (UniProt P49862); test: Inhibition of human KLK7 using Abz-KLYSSKQ-EDDnp as substrate at 10 uM preincubated for 5 mins followed by substrate addition by spectrofluorimetric analysis; how it was run: as §1
[14] = target: T1, Kallikrein-5; test: Inhibition of human KLK5 using Abz-KLRSSKQ-EDDnp as substrate preincubated for 5 mins followed by substrate addition by spectrofluorimetric analysis
How it was run: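 Assay in 50 mM Tris–HCl, pH 7.5, with 0.02 µg human KLK5 and inhibitor incubated 5 min at 37°C before adding Abz-KLRSSKQ-EDDnp. Fluorescence was read at ex 320 nm, em 420 nm. IC50 came from rates at five or more inhibitor concentrations across 0.01–1.0 µM. Values are means ± SD of three independent experiments.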

[15] = target: Kallikrein-1 (Homo sapiens) (UniProt P06870); test: Inhibition of human KLK1 using Abz-KLRSSKQ-EDDnp as substrate at 10 uM preincubated for 5 mins followed by substrate addition by spectrofluorimetric analysis; how it was run: as §1

Chain of Kallikrein-1 (Homo sapiens) (P06870 25-262 limits assumed): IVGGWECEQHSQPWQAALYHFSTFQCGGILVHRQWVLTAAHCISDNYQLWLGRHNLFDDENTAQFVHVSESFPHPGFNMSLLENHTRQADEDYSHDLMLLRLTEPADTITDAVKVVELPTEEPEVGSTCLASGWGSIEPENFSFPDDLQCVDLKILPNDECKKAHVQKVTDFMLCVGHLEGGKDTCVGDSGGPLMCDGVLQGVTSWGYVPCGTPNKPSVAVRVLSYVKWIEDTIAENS
Chain of Kallikrein-7 (Homo sapiens) (P49862 30-253 limits assumed): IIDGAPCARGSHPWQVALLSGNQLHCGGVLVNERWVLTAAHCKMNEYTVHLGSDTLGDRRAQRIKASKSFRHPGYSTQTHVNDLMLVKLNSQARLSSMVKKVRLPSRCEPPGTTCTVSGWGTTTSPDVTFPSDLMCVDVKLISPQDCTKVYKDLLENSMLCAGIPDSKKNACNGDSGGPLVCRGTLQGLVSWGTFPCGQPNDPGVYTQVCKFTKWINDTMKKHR

Row | Compound | inhibition [1] | inhibition [2] | solubility [3] | inhibition [4] | inhibition [5] | inhibition [6] | inhibition [7] | inhibition [8] | inhibition [9] | inhibition [10] | Ki [11] | inhibition [12] | inhibition [13] | IC50 [14] | inhibition [15]
1 | CC(C)(C)OC(=O)N[C@@H](Cc1ccccc1)[C@@H](O)CC(=O)N[C@@H](Cc1ccccc1)C(=O)N[C@H]1CO[C@H]2[C@@H]1OC[C@H]2OCc1ccccc1 | inactive | inactive | Insoluble | inactive | inactive |  |  |  |  |  |  |  |  |  | 
2 | CC(C)(C)OC(=O)N[C@@H](Cc1ccccc1)[C@@H](O)CC(=O)N[C@@H](Cc1ccccc1)C(=O)O |  |  | soluble |  |  | inactive | inactive | inactive | inactive |  |  |  |  |  | 
3 | CC(C)[C@H](NC(=O)C[C@H](O)[C@H](Cc1ccccc1)NC(=O)OC(C)(C)C)C(=O)N[C@H]1CO[C@H]2[C@@H]1OC[C@H]2OCc1ccccc1 | inactive | inactive | Insoluble | inactive | inactive |  |  |  |  |  |  |  |  |  | 
4 | COC(=O)[C@@H](NC(=O)C[C@H](O)[C@H](Cc1ccccc1)NC(=O)OC(C)(C)C)C(C)C |  |  | soluble |  |  |  |  |  |  | inactive | 130 nM | Active | inactive | 115 nM | inactive
5 | CC(C)(C)OC(=O)N[C@@H](Cc1ccccc1)[C@@H](O)CC(=O)N1CCC[C@H]1C(=O)O |  |  | soluble |  |  | inactive | inactive | inactive | inactive |  |  |  |  |  | 

The remaining lines, values ahead:

Row | inhibition [1] | inhibition [2] | solubility [3] | inhibition [4] | inhibition [5] | inhibition [6] | inhibition [7] | inhibition [8] | inhibition [9] | inhibition [10] | Ki [11] | inhibition [12] | inhibition [13] | IC50 [14] | inhibition [15] | Compound
6 |  |  | soluble |  |  |  |  |  |  | inactive | 120 nM | Active | inactive | 112 nM | inactive | COC(=O)[C@H](Cc1ccccc1)NC(=O)C[C@H](O)[C@H](Cc1ccccc1)NC(=O)OC(C)(C)C
7 |  |  | soluble |  |  |  |  |  |  | inactive | 130 nM | Active | inactive | 122 nM | inactive | COC(=O)[C@@H]1CCCN1C(=O)C[C@H](O)[C@H](Cc1ccccc1)NC(=O)OC(C)(C)C
8 | inactive | inactive | Insoluble | inactive | inactive |  |  |  |  |  |  |  |  |  |  | CC(C)(C)OC(=O)N[C@@H](Cc1ccccc1)[C@@H](O)CC(=O)N1CCC[C@H]1C(=O)N[C@H]1CO[C@H]2[C@@H]1OC[C@H]2OCc1ccccc1
9 |  |  | soluble |  |  | inactive | inactive | inactive | inactive |  |  |  |  |  |  | CC(C)[C@H](NC(=O)C[C@H](O)[C@H](Cc1ccccc1)NC(=O)OC(C)(C)C)C(=O)O
